Results as given in ChEMBL document CHEMBL1821594, “Synthesis and anticancer evaluation of novel 2-cyclopropylimidazo[2,1-b][1,3,4]-thiadiazole derivatives” (2011).

How the values were obtained:
[1] = system: NCI-H460; experiment: Antitumor activity against human NCI-H460 cells after 48 hrs by SRB assay; type: functional; details: NCI-H460, 48 h
How it was run: (§1)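 Cells grown in RPMI 1640 with 5% FBS and 2 mM L-glutamine and seeded at 5000–40,000 cells/well according to doubling time. They were preincubated 24 h at 37 °C, 5% CO2, then exposed to DMSO-solubilized compound for 48 h. Adherent cells were fixed with cold TCA (10% final), suspension cells with 16% final. Stained with 0.4% SRB; absorbance at 515 nm. Percent growth calculated against time-zero and control plates.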

[2] = system: SF-539; experiment: Antitumor activity against human SF539 cells after 48 hrs by SRB assay; type: functional; details: SF-539, 48 h; how it was run: as §1
[3] = read-out: LC50 (the source's name)

Compound: Clc1ccc(-c2nc3sc(C4CC4)nn3c2Br)cc1
- GI50 [1]: 5.25 µM
- TGI [1]: > 100 µM
- CC50 [1, 3]: > 100 µM
- GI50 [2]: 6.78 µM
- TGI [2]: > 100 µM
- CC50 [2, 3]: > 100 µM
